High-throughput results deposited in PubChem by The Scripps Research Institute Molecular Screening Center.
Most compounds without a hit are left out; they make up all but 3.4% or so of the library.
M1 ag: activates human CHRM1 receptor; activation, % at 3 µM; 0.33% of 360,000 active; P11229; CHO-K1 hM1, Fluo-8 calcium fluorescence, agonist mode; 0% DMSO, 100% acetylcholine EC100; AID 588814;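 active = activation above the run's mean compound activation plus 3 SD, cut at about 16% in these data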;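 note: peak over basal fluorescence ratio within a 140 s kinetic read after compound addition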
Target sequence (P11229 whole entry, looked up): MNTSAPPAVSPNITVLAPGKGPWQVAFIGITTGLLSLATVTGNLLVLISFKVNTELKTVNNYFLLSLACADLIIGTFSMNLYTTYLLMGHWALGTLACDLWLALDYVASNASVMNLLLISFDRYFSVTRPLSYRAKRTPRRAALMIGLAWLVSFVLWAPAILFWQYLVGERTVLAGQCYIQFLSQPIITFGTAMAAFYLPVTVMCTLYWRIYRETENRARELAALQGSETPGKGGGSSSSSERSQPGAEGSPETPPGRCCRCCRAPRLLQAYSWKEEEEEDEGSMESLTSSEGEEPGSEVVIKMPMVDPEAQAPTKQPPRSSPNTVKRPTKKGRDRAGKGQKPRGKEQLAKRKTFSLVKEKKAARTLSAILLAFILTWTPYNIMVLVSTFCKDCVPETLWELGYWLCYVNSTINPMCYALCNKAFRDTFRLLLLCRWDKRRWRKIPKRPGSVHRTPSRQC
M1 antag: blocks human M1 muscarinic receptor | P11229 | CHO-K1 hM1, Fluo-8 calcium fluorescence, ACh EC80 antagonist | inhibition, % at 3 µM | 1.3% of 360,000 active | AID 588852;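 active = percent inhibition above its own plate's cutoff, namely the mean of that plate's compound wells plus 3 SD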;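 note: peak over basal fluorescence ratio during 140 s after agonist addition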
TAAR1 antag: human TAAR1 antagonism; Q96RJ0; CHO RD-HGA16 TAAR1, Fluo-8 calcium fluorescence, antagonist; inhibition, % at 3 µM; 1.5% of 360,000 active;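 active = inhibition above a per-plate cutoff, the mean inhibition of test compounds on that plate plus 3 SD, cut at about 49% in these data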
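System: CHO RD-HGA16 cells bearing hTAAR1. Reagent: EC80 β-phenethylamine stimulus. Schedule: seeding 17-24 h prior, 75-min 37 °C, 30-min RT dye loading. Signal: Fluo-8 intracellular calcium dye fluorescence, real-time kinetic reads. Read-out: % inhibition from peak post-agonist over basal fluorescence ratio. Benchmarks: vehicle wells and EC80 agonist wells. Replicates: n of 1.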
CHRM1 PAM: potentiates human M1 receptor response to acetylcholine; CHO-K1 hM1, Fluo-8 calcium fluorescence, ACh EC20; 0% = ACh EC20, 100% = maximal ACh; activation, % at 3 µM; 0.088% of 360,000 active; AID 588819; in the data active = activation above about 19%, passing the limit was not always enough
TAAR1 ag: human TAAR1 agonism; CHO RD-HGA16 TAAR1, Fluo-8 calcium fluorescence; vehicle wells 0%, saturating PEA agonist 100%; activation, % at 3 µM; 0.99% of 360,000 active; AID 624467;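 active = activation above the mean activation of all test compounds in the run plus 3 SD, cut at about 38% in these data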
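Signal – calcium-sensitive Fluo-8 signal, excitation 470-495, emission 515-575 nm · System – RD-HGA16 (CHO) cells co-expressing Gα16 and hTAAR1 · Incubation – 17-24 h seeding, 75 min 37 °C dye, 30 min RT · Compound dosing – 3 µM single concentration · Repeats – no replicates (n 1)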
TAAR1 ag conf: human TAAR1 agonism, confirmed. shares compounds with TAAR1 ag. CHO RD-HGA16 TAAR1, Fluo-8 calcium fluorescence; scaled: DMSO 0%, maximal phenethylamine 100%. activation, % at 3 µM. 82% of 2,400 active. AID 651783;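 active = activation above a cutoff set at the run's mean compound activation plus 3 SD, cut at about 39% in these data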
Ga16 nonsel ag: nonselective agonist in parental cells, TAAR1 agonist counter-screen; shares compounds with TAAR1 ag; CHO-Ga16 parental, Fluo-8 calcium fluorescence; normalized to maximal ATP response, DMSO zero; activation, % at 3 µM; 50% of 2,400 active;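 active = activation above the run cutoff, the mean activation over all tested wells plus 3 SD, cut at about 12% in these data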
TAAR1 desens: counter-screen for human TAAR1 agonists: agonists that desensitize TAAR1; 46% of 2,400 active; inhibition, % at 3 µM; CHO RD-HGA16 hTAAR1, Fluo-8 calcium, beta-PEA response inhibition; AID 651951; shares compounds with TAAR1 ag;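 active = inhibition above the run cutoff, the mean inhibition of all test compounds plus 3 SD, cut at about 49% in these data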;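 note: beta-PEA stimulus applied at its EC80; loss of beta-PEA calcium signal after compound pretreatment read as receptor desensitization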
Ga16 antag count: nonselective Ga16 antagonist in TAAR1 agonist counter-screen; shares compounds with TAAR1 ag; CHO-Ga16 ATP-induced calcium, Fluo-8 fluorescence; inhibition, % at 3 µM; 39% of 2,400 active; AID 651952;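 active = inhibition above the plate's mean compound inhibition plus 3 SD, computed per plate, cut at about 22% in these data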
Numbers stand for hits.

For CC(C)(C)c1ccc(C(=O)NC(=S)NNC(=O)COc2ccccc2)cc1 the results were M1 ag 24, M1 antag inactive, TAAR1 antag 67, CHRM1 PAM inactive, TAAR1 ag 124, TAAR1 ag conf 124, Ga16 nonsel ag 101, TAAR1 desens 100 and Ga16 antag count 81.
For COC(=O)c1c(C(=O)OC)c2ccccn2c1C(=O)c1ccc([N+](=O)[O-])cc1 the results were M1 ag inactive, M1 antag inactive, TAAR1 antag inactive, CHRM1 PAM inactive and TAAR1 ag inactive.
For O=C(NCN1CCc2ccccc2C1)c1cnccn1 the results were M1 ag inactive, M1 antag inactive, TAAR1 antag 57, CHRM1 PAM inactive, TAAR1 ag 95, TAAR1 ag conf 88, Ga16 nonsel ag inactive, TAAR1 desens 65 and Ga16 antag count inactive.
OC1(C#Cc2c(-c3ccsc3)sc3ccccc23)CCCCC1 was read as TAAR1 antag inactive and TAAR1 ag inactive.
COC(=O)C1=C(C)N(C)C(=NCc2ccc3c(c2)OCO3)NC1c1cccc(F)c1 (stereo unspecified) was read as TAAR1 antag inactive and TAAR1 ag inactive.
O=C(CCCCCn1c(=S)[nH]c2cc3c(cc2c1=O)OCO3)N1CCN(Cc2ccccc2)CC1 was read as M1 ag inactive, M1 antag inactive, TAAR1 antag inactive, CHRM1 PAM inactive and TAAR1 ag inactive.
`COc1cc(/C=C2\SC(=Nc3ccccc3)N(Cc3ccco3)C2=O)ccc1OC(C)C(=O)O` (stereo unspecified) gave M1 ag inactive, M1 antag inactive, TAAR1 antag inactive, CHRM1 PAM inactive and TAAR1 ag inactive.
`Cc1ccccc1C(=O)Nc1ccc2c(c1)CCCN2C(=O)c1cccs1` gave M1 ag inactive, M1 antag inactive, TAAR1 antag inactive, CHRM1 PAM inactive and TAAR1 ag inactive.
Screening N/C(Cc1cccc2ccccc12)=N\OC(=O)c1ccccc1F returned M1 ag inactive, M1 antag inactive, TAAR1 antag inactive, CHRM1 PAM inactive, TAAR1 ag 70.1, TAAR1 ag conf 80.8, Ga16 nonsel ag inactive, TAAR1 desens inactive and Ga16 antag count inactive.
Screening CC(C)C[C@H]1CN=C(Nc2ccccc2)N1CCCC1CCCCC1 returned M1 ag inactive, M1 antag inactive, TAAR1 antag inactive, CHRM1 PAM inactive, TAAR1 ag 58, TAAR1 ag conf 58, Ga16 nonsel ag 26, TAAR1 desens inactive and Ga16 antag count 27.
Screening COC(=O)c1cc(Cl)ccc1NCC(N)c1ccccc1 (stereo unspecified) returned M1 ag inactive, M1 antag inactive, TAAR1 antag inactive, CHRM1 PAM inactive and TAAR1 ag inactive.
O=C(N[C@@H](Cc1cccnc1)C(=O)N1CCC[C@H]1C(=O)NCCc1ccccc1Cl)C1CCCC1 was read as TAAR1 antag 73, TAAR1 ag 80, TAAR1 ag conf 80, Ga16 nonsel ag inactive, TAAR1 desens 86 and Ga16 antag count inactive.
Cn1c(=O)c(NCCO)c2c3c(cccc31)C(=O)c1ccccc1-2 was read as M1 ag 70.1, M1 antag inactive, TAAR1 antag 57.7, CHRM1 PAM inactive, TAAR1 ag 285.0, TAAR1 ag conf 51.5, Ga16 nonsel ag 157.8, TAAR1 desens inactive and Ga16 antag count 48.2.
`COc1cccc(OCCCN2CCC(C(O)(c3ccccc3)c3ccccc3)CC2)c1` gave TAAR1 antag inactive, TAAR1 ag 42, TAAR1 ag conf inactive, Ga16 nonsel ag 13, TAAR1 desens inactive and Ga16 antag count 26.
Screening NC[C@@H]1O[C@H](C23CC4CC(CC(C4)C2)C3)Cc2c1ccc(O)c2O returned M1 ag inactive, M1 antag inactive, TAAR1 antag 71, CHRM1 PAM inactive, TAAR1 ag 68, TAAR1 ag conf 109, Ga16 nonsel ag 13, TAAR1 desens 88 and Ga16 antag count 29.
C[C@@H]1Cn2cnc(C(=O)N[C@@H](Cc3c[nH]c4ccccc34)C(=O)OC(C)(C)C)c2C(=O)N1 was read as M1 ag inactive, M1 antag inactive, TAAR1 antag inactive, CHRM1 PAM inactive and TAAR1 ag inactive.
`N#C/C(=C\c1ccc(O)cc1)C(=O)NCc1cccc(Cl)c1` gave M1 ag 24, M1 antag inactive, TAAR1 antag inactive, CHRM1 PAM inactive, TAAR1 ag 63, TAAR1 ag conf 75, Ga16 nonsel ag 37, TAAR1 desens inactive and Ga16 antag count 26.
For COc1cc(CN2CC(=O)N(c3cccc(Cl)c3C)C2=S)cc(OC)c1OC the results were M1 ag inactive, M1 antag inactive, TAAR1 antag inactive, CHRM1 PAM inactive and TAAR1 ag inactive.
`O=C(O)c1ccccc1-c1ccc(/C=C/c2cc(C(F)(F)F)[nH]c(=O)n2)o1` gave M1 ag inactive, M1 antag inactive, TAAR1 antag inactive, CHRM1 PAM inactive, TAAR1 ag 237, TAAR1 ag conf 69, Ga16 nonsel ag 117, TAAR1 desens inactive and Ga16 antag count 28.
`NC(=O)c1cccc(-c2coc3c(C(=O)NCc4ccccc4)cccc23)c1` gave M1 ag inactive, M1 antag inactive, TAAR1 antag inactive, CHRM1 PAM inactive and TAAR1 ag inactive.
For S=C(NCCc1ccccc1)NCCc1ccccc1 the results were M1 ag inactive, M1 antag inactive, TAAR1 antag inactive, CHRM1 PAM inactive and TAAR1 ag inactive.
Screening O=c1c(Cl)c(O)ccn1C1OC(CO)C(O)C1O (stereo unspecified) returned M1 ag inactive, M1 antag inactive, TAAR1 antag inactive, CHRM1 PAM inactive and TAAR1 ag inactive.
For COCC(=O)N1CCN(C(=O)C(=O)c2cccc(C(F)(F)F)c2)CC1 the results were TAAR1 antag inactive and TAAR1 ag inactive.
`O=C(Nc1ccc2nc(-c3ccco3)c(-c3ccco3)nc2c1)NC1CC1` gave M1 ag inactive, M1 antag inactive and CHRM1 PAM inactive.
